Assay results from ChEMBL document CHEMBL1165965, “Synthesis and structure-activity relationships of 1,2,3,4-tetrahydropyrido[2,3-b]pyrazines as potent and selective inhibitors of the anaplastic lymphoma kinase” (Bioorg Med Chem, 2010).

Tests used:
[1] = target: T1, Inhibitor of nuclear factor kappa-B kinase subunit alpha (Homo sapiens) (UniProt O15111); assay: Inhibition of IKK-alpha at 1 uM
T1 sequence (whole entry): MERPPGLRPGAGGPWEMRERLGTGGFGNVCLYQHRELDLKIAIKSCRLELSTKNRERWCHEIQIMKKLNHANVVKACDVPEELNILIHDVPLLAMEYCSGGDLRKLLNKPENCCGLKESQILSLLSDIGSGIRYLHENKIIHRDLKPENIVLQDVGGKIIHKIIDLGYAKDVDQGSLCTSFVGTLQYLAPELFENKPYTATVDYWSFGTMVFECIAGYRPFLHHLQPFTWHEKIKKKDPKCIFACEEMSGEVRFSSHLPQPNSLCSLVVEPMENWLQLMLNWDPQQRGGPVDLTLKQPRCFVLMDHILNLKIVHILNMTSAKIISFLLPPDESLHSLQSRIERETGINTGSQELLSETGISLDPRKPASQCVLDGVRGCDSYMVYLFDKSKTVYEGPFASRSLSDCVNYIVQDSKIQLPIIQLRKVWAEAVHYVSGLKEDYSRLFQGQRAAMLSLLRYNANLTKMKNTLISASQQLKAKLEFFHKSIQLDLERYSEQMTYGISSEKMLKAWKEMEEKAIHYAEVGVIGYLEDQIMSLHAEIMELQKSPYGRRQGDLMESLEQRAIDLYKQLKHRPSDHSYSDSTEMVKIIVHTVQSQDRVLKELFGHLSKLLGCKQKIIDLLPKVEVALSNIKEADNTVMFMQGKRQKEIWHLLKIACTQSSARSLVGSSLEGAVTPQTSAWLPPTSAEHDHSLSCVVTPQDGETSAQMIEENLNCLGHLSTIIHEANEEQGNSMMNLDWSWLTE

[2] = target: T2, Tyrosine-protein kinase ITK/TSK (Homo sapiens) (UniProt Q08881); assay: Inhibition of ITK at 1 uM
T2 sequence (whole entry): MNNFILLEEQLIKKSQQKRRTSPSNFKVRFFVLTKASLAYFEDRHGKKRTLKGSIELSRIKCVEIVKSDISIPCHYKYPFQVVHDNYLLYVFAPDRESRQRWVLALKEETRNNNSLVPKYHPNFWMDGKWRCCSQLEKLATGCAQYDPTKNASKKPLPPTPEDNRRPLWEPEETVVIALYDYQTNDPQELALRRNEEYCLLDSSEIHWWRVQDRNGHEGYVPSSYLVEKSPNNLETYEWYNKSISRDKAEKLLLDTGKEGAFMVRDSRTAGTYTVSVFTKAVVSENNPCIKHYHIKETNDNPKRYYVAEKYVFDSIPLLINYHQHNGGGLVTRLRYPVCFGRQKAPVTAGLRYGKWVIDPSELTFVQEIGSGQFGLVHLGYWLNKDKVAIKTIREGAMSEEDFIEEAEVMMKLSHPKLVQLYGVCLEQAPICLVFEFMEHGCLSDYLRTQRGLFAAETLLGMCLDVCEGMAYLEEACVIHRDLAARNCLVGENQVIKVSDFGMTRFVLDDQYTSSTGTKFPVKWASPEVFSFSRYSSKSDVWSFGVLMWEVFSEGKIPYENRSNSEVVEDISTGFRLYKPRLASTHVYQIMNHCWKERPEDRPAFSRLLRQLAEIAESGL
Method in brief: (§1)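 Single-concentration screen on the Ambit KINOMEscan platform, run against a panel of 250–400 kinases. Per-kinase inhibition was also summarized as S(90), the fraction of kinases inhibited by more than 90%.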

[3] = target: Serine/threonine-protein kinase MRCK beta (Homo sapiens) (UniProt Q9Y5S2); assay: Inhibition of MRCKB at 1 uM
[4] = target: Myosin light chain kinase 2, skeletal/cardiac muscle (Homo sapiens) (UniProt Q9H1R3); assay: Inhibition of MYLK2 at 1 uM
[5] = target: Protein kinase C eta type (Homo sapiens) (UniProt P24723); assay: Inhibition of PRKCH at 1 uM
[6] = target: Proto-oncogene tyrosine-protein kinase receptor Ret (Homo sapiens) (UniProt P07949); assay: Inhibition of RET at 1 uM
[7] = target: Receptor-interacting serine/threonine-protein kinase 2 (Homo sapiens) (UniProt O43353); assay: Inhibition of RIPK2 at 1 uM
[8] = tested on: Tyrosine-protein kinase ABL1 (Homo sapiens), P00519 [F317I]; assay: Inhibition of ABL1 F317I mutant at 1 uM
[9] = target: ALK tyrosine kinase receptor (Homo sapiens, UniProt Q9UM73); assay: Inhibition of ALK at 1 uM
[10] = target: Calcium/calmodulin-dependent protein kinase type II subunit gamma (Homo sapiens) (UniProt Q13555); assay: Inhibition of CAMK2G at 1 uM
Method in brief: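 Ambit KINOMEscan screen at a single concentration across a 250–400 kinase panel, recorded as percent inhibition. Selectivity was expressed as S(90), the fraction of kinases inhibited >90%.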

[11] = tested on: T3, Receptor-type tyrosine-protein kinase FLT3 (Homo sapiens), P36888 [D835Y]; assay: Inhibition of FLT3 D835Y mutant at 1 uM; method in brief: as §1
T3 sequence (whole entry): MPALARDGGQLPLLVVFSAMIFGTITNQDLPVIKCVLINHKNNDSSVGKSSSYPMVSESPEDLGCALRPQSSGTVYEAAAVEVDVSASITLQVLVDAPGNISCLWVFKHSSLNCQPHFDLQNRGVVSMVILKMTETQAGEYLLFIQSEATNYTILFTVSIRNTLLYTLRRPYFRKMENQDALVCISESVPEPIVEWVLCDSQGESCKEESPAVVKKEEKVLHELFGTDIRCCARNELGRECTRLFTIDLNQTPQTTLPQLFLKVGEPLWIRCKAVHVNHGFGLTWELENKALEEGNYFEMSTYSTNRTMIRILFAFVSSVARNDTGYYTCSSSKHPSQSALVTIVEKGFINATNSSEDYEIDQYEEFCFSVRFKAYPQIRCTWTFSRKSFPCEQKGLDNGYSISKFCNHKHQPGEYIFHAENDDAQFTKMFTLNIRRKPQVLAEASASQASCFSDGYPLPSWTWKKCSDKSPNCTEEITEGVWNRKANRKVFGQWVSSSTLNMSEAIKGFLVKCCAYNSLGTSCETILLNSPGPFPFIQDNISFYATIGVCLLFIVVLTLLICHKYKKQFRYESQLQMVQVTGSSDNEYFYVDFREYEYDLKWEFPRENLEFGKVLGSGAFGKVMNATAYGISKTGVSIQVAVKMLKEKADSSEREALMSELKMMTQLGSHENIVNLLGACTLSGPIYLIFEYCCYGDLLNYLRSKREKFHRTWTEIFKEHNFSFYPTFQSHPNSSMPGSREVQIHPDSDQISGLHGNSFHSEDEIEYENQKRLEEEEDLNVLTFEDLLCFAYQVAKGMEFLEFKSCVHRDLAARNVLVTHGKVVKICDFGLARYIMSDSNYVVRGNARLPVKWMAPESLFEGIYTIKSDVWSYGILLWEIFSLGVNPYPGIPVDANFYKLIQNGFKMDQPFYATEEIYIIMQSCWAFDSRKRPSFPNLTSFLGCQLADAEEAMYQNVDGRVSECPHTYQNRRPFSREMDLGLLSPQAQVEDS

Serine/threonine-protein kinase MRCK beta (Homo sapiens), sequence (Q9Y5S2 whole entry): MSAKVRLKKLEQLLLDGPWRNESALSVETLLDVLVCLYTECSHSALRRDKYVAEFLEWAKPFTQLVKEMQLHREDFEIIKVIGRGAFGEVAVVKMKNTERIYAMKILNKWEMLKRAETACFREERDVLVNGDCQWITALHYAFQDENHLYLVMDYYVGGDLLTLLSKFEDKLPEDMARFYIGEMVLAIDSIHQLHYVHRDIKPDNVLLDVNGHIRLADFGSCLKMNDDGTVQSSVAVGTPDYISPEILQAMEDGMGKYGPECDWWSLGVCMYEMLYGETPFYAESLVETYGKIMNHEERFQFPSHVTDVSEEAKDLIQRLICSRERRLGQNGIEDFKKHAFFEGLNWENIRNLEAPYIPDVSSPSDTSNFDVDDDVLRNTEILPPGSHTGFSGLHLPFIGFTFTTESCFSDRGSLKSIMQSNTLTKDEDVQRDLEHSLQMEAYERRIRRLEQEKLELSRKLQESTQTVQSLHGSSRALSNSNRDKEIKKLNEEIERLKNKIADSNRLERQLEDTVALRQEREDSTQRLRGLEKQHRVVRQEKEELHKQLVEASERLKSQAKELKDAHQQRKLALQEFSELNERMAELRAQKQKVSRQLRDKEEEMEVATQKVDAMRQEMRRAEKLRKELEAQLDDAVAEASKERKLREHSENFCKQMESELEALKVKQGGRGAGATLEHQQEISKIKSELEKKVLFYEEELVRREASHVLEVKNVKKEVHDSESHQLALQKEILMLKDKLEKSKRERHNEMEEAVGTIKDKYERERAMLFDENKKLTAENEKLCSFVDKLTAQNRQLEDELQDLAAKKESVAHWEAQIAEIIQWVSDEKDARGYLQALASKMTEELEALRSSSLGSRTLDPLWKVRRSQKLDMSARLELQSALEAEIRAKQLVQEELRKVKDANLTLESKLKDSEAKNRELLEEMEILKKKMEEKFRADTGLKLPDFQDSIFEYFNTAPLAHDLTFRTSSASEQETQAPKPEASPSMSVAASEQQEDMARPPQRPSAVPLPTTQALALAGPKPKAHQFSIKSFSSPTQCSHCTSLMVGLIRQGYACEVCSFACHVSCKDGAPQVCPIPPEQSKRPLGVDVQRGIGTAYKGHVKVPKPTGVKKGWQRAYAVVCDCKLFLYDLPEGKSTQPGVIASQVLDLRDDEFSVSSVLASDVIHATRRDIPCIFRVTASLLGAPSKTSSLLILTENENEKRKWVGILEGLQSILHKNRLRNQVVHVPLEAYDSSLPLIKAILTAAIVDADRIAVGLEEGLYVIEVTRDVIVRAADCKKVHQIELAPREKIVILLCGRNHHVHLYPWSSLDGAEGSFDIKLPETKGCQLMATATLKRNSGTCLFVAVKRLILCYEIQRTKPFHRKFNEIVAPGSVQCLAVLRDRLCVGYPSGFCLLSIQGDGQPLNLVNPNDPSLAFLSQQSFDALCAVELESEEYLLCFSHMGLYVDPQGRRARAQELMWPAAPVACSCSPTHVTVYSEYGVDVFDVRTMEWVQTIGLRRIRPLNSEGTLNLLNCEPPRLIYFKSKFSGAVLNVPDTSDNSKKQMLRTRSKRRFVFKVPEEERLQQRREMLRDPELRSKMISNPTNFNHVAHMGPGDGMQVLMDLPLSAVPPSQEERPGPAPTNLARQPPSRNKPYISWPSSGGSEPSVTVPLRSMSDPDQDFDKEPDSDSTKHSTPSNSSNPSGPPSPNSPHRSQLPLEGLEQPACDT
ALK tyrosine kinase receptor, sequence (Q9UM73 19-1620 limits assumed): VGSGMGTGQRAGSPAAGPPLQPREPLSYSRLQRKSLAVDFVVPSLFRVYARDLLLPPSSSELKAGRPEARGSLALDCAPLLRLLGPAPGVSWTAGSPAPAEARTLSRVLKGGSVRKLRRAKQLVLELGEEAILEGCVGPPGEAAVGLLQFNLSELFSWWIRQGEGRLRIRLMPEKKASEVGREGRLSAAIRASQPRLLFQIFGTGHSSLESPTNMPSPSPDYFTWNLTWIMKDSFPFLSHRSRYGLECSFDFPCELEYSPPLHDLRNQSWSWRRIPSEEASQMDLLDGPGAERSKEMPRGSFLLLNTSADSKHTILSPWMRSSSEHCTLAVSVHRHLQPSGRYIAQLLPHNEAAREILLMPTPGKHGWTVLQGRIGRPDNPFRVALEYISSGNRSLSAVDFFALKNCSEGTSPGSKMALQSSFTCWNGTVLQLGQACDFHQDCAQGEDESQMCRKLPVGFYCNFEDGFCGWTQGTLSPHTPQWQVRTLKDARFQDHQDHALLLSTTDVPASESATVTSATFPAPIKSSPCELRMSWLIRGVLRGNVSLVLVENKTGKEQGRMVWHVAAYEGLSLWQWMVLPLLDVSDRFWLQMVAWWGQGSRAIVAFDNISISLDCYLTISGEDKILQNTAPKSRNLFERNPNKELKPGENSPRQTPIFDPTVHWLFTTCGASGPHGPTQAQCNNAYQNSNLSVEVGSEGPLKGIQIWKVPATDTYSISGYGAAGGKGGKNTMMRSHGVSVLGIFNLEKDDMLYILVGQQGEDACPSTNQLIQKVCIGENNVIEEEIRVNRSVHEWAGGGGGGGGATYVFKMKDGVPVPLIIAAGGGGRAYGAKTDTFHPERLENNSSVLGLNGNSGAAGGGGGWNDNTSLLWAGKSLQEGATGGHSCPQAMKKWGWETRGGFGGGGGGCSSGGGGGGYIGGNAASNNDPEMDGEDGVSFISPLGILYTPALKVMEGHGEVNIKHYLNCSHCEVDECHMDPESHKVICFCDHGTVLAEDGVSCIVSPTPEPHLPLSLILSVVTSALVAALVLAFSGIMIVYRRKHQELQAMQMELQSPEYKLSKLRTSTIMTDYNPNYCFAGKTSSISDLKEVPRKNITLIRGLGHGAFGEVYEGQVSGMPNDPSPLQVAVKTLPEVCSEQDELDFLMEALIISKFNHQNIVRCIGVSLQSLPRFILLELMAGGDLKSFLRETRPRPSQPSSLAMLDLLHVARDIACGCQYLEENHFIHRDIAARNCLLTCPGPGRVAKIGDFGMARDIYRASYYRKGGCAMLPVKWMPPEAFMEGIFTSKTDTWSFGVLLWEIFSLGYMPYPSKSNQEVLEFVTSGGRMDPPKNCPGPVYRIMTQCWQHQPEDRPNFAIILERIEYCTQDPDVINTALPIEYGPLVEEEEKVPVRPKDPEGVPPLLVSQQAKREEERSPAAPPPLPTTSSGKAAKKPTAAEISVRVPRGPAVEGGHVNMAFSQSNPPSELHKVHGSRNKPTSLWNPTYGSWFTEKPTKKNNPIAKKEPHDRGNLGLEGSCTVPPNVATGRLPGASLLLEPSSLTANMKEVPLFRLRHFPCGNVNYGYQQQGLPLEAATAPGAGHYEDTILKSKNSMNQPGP
Tyrosine-protein kinase ABL1 (Homo sapiens), P00519 [F317I], sequence (P00519 whole entry F317I): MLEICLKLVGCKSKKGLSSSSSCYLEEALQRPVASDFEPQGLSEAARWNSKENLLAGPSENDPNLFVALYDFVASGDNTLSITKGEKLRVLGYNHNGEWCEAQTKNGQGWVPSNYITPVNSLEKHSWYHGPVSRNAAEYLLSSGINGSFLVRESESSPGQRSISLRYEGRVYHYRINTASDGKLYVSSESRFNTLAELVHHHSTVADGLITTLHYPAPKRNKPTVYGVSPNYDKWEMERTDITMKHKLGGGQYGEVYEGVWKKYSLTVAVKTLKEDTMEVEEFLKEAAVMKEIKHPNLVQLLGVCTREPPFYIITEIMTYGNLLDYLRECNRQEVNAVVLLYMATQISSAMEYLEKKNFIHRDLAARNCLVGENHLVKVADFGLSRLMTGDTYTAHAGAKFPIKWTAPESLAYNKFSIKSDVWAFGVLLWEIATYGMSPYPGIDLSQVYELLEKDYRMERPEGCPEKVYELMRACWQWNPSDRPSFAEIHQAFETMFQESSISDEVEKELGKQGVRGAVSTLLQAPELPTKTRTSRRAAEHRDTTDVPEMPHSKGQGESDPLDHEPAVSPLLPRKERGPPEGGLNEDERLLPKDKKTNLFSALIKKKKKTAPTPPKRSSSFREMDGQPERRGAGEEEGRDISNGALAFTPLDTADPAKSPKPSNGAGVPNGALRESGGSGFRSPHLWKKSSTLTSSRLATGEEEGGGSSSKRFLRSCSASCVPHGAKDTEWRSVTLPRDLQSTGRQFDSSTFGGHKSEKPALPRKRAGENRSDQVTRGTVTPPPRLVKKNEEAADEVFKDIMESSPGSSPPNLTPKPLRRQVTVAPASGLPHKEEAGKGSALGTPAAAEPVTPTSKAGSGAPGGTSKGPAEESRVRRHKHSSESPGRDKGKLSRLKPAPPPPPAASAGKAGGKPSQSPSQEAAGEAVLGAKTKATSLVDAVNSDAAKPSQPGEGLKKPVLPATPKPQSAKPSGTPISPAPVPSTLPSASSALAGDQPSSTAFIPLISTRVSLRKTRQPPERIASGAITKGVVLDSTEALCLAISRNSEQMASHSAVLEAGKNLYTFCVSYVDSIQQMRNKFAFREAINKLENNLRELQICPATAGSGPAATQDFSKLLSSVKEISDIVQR
Calcium/calmodulin-dependent protein kinase type II subunit gamma (Homo sapiens), sequence (Q13555 whole entry): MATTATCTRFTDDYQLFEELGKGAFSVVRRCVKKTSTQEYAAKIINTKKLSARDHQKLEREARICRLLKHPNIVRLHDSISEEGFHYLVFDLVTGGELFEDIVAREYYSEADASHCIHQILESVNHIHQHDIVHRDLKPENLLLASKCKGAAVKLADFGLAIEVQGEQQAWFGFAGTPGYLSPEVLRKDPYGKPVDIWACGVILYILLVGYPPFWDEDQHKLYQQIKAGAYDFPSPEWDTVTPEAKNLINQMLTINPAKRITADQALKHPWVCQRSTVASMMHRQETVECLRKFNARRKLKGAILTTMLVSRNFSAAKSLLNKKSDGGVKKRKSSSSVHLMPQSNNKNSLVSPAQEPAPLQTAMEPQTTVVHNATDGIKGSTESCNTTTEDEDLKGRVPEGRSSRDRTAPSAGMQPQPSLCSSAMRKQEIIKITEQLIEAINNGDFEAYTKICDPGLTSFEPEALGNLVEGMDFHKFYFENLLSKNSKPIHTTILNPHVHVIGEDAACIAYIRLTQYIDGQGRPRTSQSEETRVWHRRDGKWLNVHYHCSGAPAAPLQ

| SMILES | inhibition [1] [%] | inhibition [2] [%] | inhibition [3] [%] | inhibition [4] [%] | inhibition [5] [%] | inhibition [6] [%] | inhibition [7] [%] | inhibition [8] [%] | inhibition [9] [%] | inhibition [10] [%] | inhibition [11] [%] |
| --- | --- | --- | --- | --- | --- | --- | --- | --- | --- | --- | --- |
| CN1CCN(c2ccc(-c3cnc4c(c3)N(Cc3cc(Cl)ccc3Cl)CCN4)cn2)CC1 | < 50 | < 50 | < 50 | < 50 | < 50 | < 50 | < 50 | < 50 | 98 | < 50 | 87 |
| CN1CCN(c2ccc(-c3cnc4c(c3)N(Cc3cc(Cl)ccc3C(F)(F)F)CCN4)cn2)CC1 | < 50 | < 50 | < 50 | < 50 | < 50 | < 50 | < 50 | < 50 | 98 | < 50 | 85 |
| CN1CCN(c2ccc(-c3cnc4c(c3)N(Cc3c(F)ccc(F)c3Cl)CCN4)cn2)CC1 | < 50 | < 50 | < 50 | < 50 | < 50 | < 50 | < 50 | 74 | 97 | < 50 | < 50 |
| O=C(c1ccc(-c2cnc3c(c2)N(Cc2cc(Cl)ccc2C(F)(F)F)CCN3)cc1)N1CCC(N2CCCC2)CC1 | – | < 50 | < 50 | < 50 | < 50 | < 50 | < 50 | – | 83.4 | < 50 | 75.5 |
| COC1CCN(C(=O)c2ccc(-c3cnc4c(c3)N(Cc3cc(Cl)ccc3C(F)(F)F)CCN4)cc2)CC1 | – | < 50 | < 50 | < 50 | < 50 | < 50 | < 50 | – | 85.6 | < 50 | 66.7 |
| FC(F)(F)c1ccc(Cl)cc1CN1CCNc2ncc(-c3ccnc(N4CCNCC4)c3)cc21 | < 50 | < 50 | < 50 | < 50 | < 50 | 77 | < 50 | < 50 | 99 | < 50 | 93 |
| CN1CCN(c2ccc(-c3cnc4c(c3)N(Cc3cc(F)ccc3F)CCN4)cn2)CC1 | < 50 | < 50 | < 50 | < 50 | < 50 | < 50 | < 50 | < 50 | 96.7 | < 50 | 80.8 |
| O=C(c1ccc(-c2cnc3c(c2)N(Cc2cc(Cl)ccc2C(F)(F)F)CCN3)cc1)N1CCCCC1 | – | < 50 | < 50 | < 50 | < 50 | < 50 | < 50 | – | < 50 | < 50 | < 50 |
| CC(=O)N1CCN(c2cc(-c3cnc4c(c3)N(Cc3cc(Cl)ccc3C(F)(F)F)CCN4)ccn2)CC1 | < 50 | < 50 | < 50 | < 50 | < 50 | < 50 | < 50 | < 50 | 98 | < 50 | 87 |
| O=C(O)c1ccc(-c2cnc3c(c2)N(Cc2cc(Cl)ccc2C(F)(F)F)CCN3)cc1 | – | < 50 | < 50 | < 50 | < 50 | < 50 | < 50 | < 50 | < 50 | < 50 | < 50 |
